Assays:
Assay type in all cases: functional
T47D = assay: Cytotoxicity against human T47D cells assessed as cell growth at 10^-5 M after 48 hrs by SRB assay; settings: read-out: Activity
Procedure, shortened: (§1)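 NCI primary single-dose screen at 10^-5 M. Cells grown in RPMI 1640 with 5% FBS and 2 mM L-glutamine, given 24 h before drug addition, then 48 h exposure at 37 °C, 5% CO2. Cells TCA-fixed, stained with SRB, read at 515 nm. Reported as percent growth of treated cells relative to untreated controls.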

HT-29 = assay: Cytotoxicity against human HT-29 cells assessed as cell growth at 10^-5 M after 48 hrs by SRB assay; settings: HT-29, 48 h, read-out: Activity
Procedure, shortened: (§2)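 NCI 60 single-dose screen at 10^-5 M. Cells in RPMI 1640 with 5% FBS and 2 mM L-glutamine, preincubated 24 h at 37 °C/5% CO2. Drug from DMSO stock, then 48 h exposure. TCA fixation, SRB staining, absorbance at 515 nm. Result given as percent growth of treated cells relative to untreated control.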

U-251 = assay: Cytotoxicity against human U251 cells assessed as cell growth at 10^-5 M after 48 hrs by SRB assay; settings: U-251, 48 h, read-out: Activity; procedure, shortened: as §1
IGROV-1 = assay: Cytotoxicity against human IGROV1 cells assessed as cell growth at 10^-5 M after 48 hrs by SRB assay; settings: IGROV-1, 48 h, read-out: Activity; procedure, shortened: as §2
MCF7 = assay: Cytotoxicity against human MCF7 cells assessed as cell growth at 10^-5 M after 48 hrs by SRB assay; settings: MCF7, 48 h, read-out: Activity; procedure, shortened: as §2
TK-10 = assay: Cytotoxicity against human TK10 cells assessed as cell growth at 10^-5 M after 48 hrs by SRB assay; settings: TK-10, 48 h, read-out: Activity; procedure, shortened: as §1
786-0 = assay: Cytotoxicity against human 786-0 cells assessed as cell growth at 10^-5 M after 48 hrs by SRB assay; settings: 786-0, 48 h, read-out: Activity; procedure, shortened: as §2
HCT-15 = assay: Cytotoxicity against human HCT15 cells assessed as cell growth at 10^-5 M after 48 hrs by SRB assay; settings: HCT-15, 48 h, read-out: Activity; procedure, shortened: as §2
[1] = Cytotoxicity against human NCI-ADR-RES cells assessed as cell growth at 10^-5 M after 48 hrs by SRB assay; settings: read-out: Activity
Procedure, shortened: (§3)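 NCI 60-panel single-dose primary screen at 10^-5 M. Cells are grown in RPMI 1640 with 5% FBS and 2 mM L-glutamine and preincubated 24 h at 37 °C. Drug exposure is 48 h. Cells are TCA-fixed, stained with SRB and absorbance is read at 515 nm. Results are reported as percent growth of treated cells versus untreated controls, corrected using time-zero plates.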

DU-145 = assay: Cytotoxicity against human DU145 cells assessed as cell growth at 10^-5 M after 48 hrs by SRB assay; settings: DU-145, 48 h, read-out: Activity; procedure, shortened: as §2
CCRF-CEM = assay: Cytotoxicity against human CCRF-CEM cells assessed as cell growth at 10^-5 M after 48 hrs by SRB assay; settings: read-out: Activity; procedure, shortened: as §2
NCI-H23 = assay: Cytotoxicity against human NCI-H23 cells assessed as cell growth at 10^-5 M after 48 hrs by SRB assay; settings: NCI-H23, 48 h, read-out: Activity; procedure, shortened: as §3
HCC 2998 = assay: Cytotoxicity against human HCC2998 cells assessed as cell growth at 10^-5 M after 48 hrs by SRB assay; settings: HCC 2998, 48 h, read-out: Activity; procedure, shortened: as §2
A498 = assay: Cytotoxicity against human A498 cells assessed as cell growth at 10^-5 M after 48 hrs by SRB assay; settings: A498, 48 h, read-out: Activity; procedure, shortened: as §2
HOP-92 = assay: Cytotoxicity against human HOP92 cells assessed as cell growth at 10^-5 M after 48 hrs by SRB assay; settings: HOP-92, 48 h, read-out: Activity; procedure, shortened: as §2
COLO 205 = assay: Cytotoxicity against human COLO205 cells assessed as cell growth at 10^-5 M after 48 hrs by SRB assay; settings: COLO 205, 48 h, read-out: Activity; procedure, shortened: as §2
KM12 = assay: Cytotoxicity against human KM12 cells assessed as cell growth at 10^-5 M after 48 hrs by SRB assay; settings: KM12, 48 h, read-out: Activity; procedure, shortened: as §2
LOX IMVI = assay: Cytotoxicity against human LOXIMVI cells assessed as cell growth at 10^-5 M after 48 hrs by SRB assay; settings: read-out: Activity; procedure, shortened: as §2
SF-268 = assay: Cytotoxicity against human SF268 cells assessed as cell growth at 10^-5 M after 48 hrs by SRB assay; settings: SF-268, 48 h, read-out: Activity; procedure, shortened: as §3
SF-539 = assay: Cytotoxicity against human SF539 cells assessed as cell growth at 10^-5 M after 48 hrs by SRB assay; settings: SF-539, 48 h, read-out: Activity; procedure, shortened: as §3
UACC-257 = assay: Cytotoxicity against human UACC257 cells assessed as cell growth at 10^-5 M after 48 hrs by SRB assay; settings: UACC-257, 48 h, read-out: Activity; procedure, shortened: as §1
UACC-62 = assay: Cytotoxicity against human UACC62 cells assessed as cell growth at 10^-5 M after 48 hrs by SRB assay; settings: UACC-62, 48 h, read-out: Activity; procedure, shortened: as §1
SK-MEL-2 = assay: Cytotoxicity against human SK-MEL-2 cells assessed as cell growth at 10^-5 M after 48 hrs by SRB assay; settings: SK-MEL-2, 48 h, read-out: Activity; procedure, shortened: as §3
K562 = assay: Cytotoxicity against human K562 cells assessed as cell growth at 10^-5 M after 48 hrs by SRB assay; settings: K562, 48 h, read-out: Activity; procedure, shortened: as §2
A549 = assay: Cytotoxicity against human A549 cells assessed as cell growth at 10^-5 M after 48 hrs by SRB assay; settings: A549, 48 h, read-out: Activity; procedure, shortened: as §2
PC-3 = assay: Cytotoxicity against human PC3 cells assessed as cell growth at 10^-5 M after 48 hrs by SRB assay; settings: PC-3, 48 h, read-out: Activity; procedure, shortened: as §3
NCI-H460 = assay: Cytotoxicity against human NCI-H460 cells assessed as cell growth at 10^-5 M after 48 hrs by SRB assay; settings: NCI-H460, 48 h, read-out: Activity; procedure, shortened: as §3
SK-OV-3 = assay: Cytotoxicity against human SKOV3 cells assessed as cell growth at 10^-5 M after 48 hrs by SRB assay; settings: SK-OV-3, 48 h, read-out: Activity; procedure, shortened: as §3
CAKI-1 = assay: Cytotoxicity against human Caki1 cells assessed as cell growth at 10^-5 M after 48 hrs by SRB assay; settings: CAKI-1, 48 h, read-out: Activity; procedure, shortened: as §2
SW-620 = assay: Cytotoxicity against human SW620 cells assessed as cell growth at 10^-5 M after 48 hrs by SRB assay; settings: SW-620, 48 h, read-out: Activity; procedure, shortened: as §1

Compound: CCOC(=O)/C(C#N)=C\Nc1ccc2ncnc(Nc3ccc(Cl)cc3Cl)c2c1
- growth at 10 µM (T47D): 58.6%
- growth at 10 µM (HT-29): 79.4%
- growth at 10 µM (U-251): 81.3%
- growth at 10 µM (IGROV-1): 55%
- growth at 10 µM (MCF7): 87.6%
- growth at 10 µM (TK-10): 44.2%
- growth at 10 µM (786-0): 82.6%
- growth at 10 µM (HCT-15): 92.7%
- growth at 10 µM [1]: 85.4%
- growth at 10 µM (DU-145): 55.9%
- growth at 10 µM (CCRF-CEM): 70.9%
- growth at 10 µM (NCI-H23): 99.5%
- growth at 10 µM (HCC 2998): 119%
- growth at 10 µM (A498): 48.7%
- growth at 10 µM (HOP-92): 56.5%
- growth at 10 µM (COLO 205): 108%
- growth at 10 µM (KM12): 79.1%
- growth at 10 µM (LOX IMVI): 87.5%
- growth at 10 µM (SF-268): 73%
- growth at 10 µM (SF-539): 92.7%
- growth at 10 µM (UACC-257): 97.2%
- growth at 10 µM (UACC-62): 90%
- growth at 10 µM (SK-MEL-2): 110%
- growth at 10 µM (K562): 59.7%
- growth at 10 µM (A549): 72.1%
- growth at 10 µM (PC-3): 59.3%
- growth at 10 µM (NCI-H460): 84.8%
- growth at 10 µM (SK-OV-3): 97%
- growth at 10 µM (CAKI-1): 39%
- growth at 10 µM (SW-620): 100%

Compound: CCOC(=O)/C(C#N)=C\Nc1ccc2ncnc(Nc3ccccc3Cl)c2c1
- growth at 10 µM (T47D): 77.6%
- growth at 10 µM (HT-29): 100%
- growth at 10 µM (U-251): 96.3%
- growth at 10 µM (IGROV-1): 79.7%
- growth at 10 µM (MCF7): 110%
- growth at 10 µM (TK-10): 53%
- growth at 10 µM (786-0): 91.3%
- growth at 10 µM (HCT-15): 99%
- growth at 10 µM [1]: 99.6%
- growth at 10 µM (DU-145): 62.1%
- growth at 10 µM (CCRF-CEM): 93.1%
- growth at 10 µM (NCI-H23): 103%
- growth at 10 µM (HCC 2998): 117%
- growth at 10 µM (A498): 63.7%
- growth at 10 µM (HOP-92): 70.4%
- growth at 10 µM (COLO 205): 110%
- growth at 10 µM (KM12): 88.5%
- growth at 10 µM (LOX IMVI): 93%
- growth at 10 µM (SF-268): 106%
- growth at 10 µM (SF-539): 111%
- growth at 10 µM (UACC-257): 120%
- growth at 10 µM (UACC-62): 107%
- growth at 10 µM (SK-MEL-2): 106%
- growth at 10 µM (K562): 88.6%
- growth at 10 µM (A549): 82.4%
- growth at 10 µM (PC-3): 98.8%
- growth at 10 µM (NCI-H460): 98.7%
- growth at 10 µM (SK-OV-3): 107%
- growth at 10 µM (CAKI-1): 45%
- growth at 10 µM (SW-620): 116%

Reference: ChEMBL document CHEMBL2346534, “Design, synthesis and in vitro anti-proliferative activity of 4,6-quinazolinediamines as potent EGFR-TK inhibitors” (Eur J Med Chem, 2013)
